{"source": "ChEMBL document CHEMBL1821628", "about": "“Anti-inflammatory endiandric acid analogues from the roots of Beilschmiedia tsangii” (J Nat Prod, 2011)", "key": {"[1]": {"target": "T1, Nitric oxide synthase, inducible (Mus musculus) (UniProt P29477)", "T1 sequence (whole entry)": "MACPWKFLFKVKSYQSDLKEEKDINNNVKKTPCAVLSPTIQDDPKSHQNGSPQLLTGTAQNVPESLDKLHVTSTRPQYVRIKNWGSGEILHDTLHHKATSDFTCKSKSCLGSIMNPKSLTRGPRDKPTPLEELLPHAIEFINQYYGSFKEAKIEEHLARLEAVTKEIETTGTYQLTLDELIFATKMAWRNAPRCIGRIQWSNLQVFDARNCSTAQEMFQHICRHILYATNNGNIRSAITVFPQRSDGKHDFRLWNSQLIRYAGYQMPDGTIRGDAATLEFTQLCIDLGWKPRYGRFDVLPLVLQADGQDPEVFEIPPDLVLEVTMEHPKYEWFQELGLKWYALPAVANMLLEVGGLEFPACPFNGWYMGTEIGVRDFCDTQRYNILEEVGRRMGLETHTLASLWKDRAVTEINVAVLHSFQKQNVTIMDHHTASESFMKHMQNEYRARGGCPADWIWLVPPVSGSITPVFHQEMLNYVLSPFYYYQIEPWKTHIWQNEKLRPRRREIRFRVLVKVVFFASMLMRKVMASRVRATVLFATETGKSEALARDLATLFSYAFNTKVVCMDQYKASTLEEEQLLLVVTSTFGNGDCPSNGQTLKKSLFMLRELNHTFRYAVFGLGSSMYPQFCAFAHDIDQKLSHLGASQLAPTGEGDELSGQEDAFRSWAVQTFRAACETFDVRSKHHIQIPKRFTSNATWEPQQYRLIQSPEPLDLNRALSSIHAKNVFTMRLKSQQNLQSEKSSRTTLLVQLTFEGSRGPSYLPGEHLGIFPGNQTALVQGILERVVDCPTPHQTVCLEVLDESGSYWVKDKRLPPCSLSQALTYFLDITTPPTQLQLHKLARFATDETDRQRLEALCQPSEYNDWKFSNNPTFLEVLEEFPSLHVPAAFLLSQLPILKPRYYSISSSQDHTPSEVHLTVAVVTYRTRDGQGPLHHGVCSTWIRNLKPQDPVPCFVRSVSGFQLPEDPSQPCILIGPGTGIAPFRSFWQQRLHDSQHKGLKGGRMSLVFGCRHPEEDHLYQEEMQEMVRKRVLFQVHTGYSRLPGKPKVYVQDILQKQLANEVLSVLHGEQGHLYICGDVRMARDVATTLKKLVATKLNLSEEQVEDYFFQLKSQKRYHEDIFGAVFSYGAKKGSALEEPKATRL", "experiment": "Inhibition of iNOS in mouse RAW264.7 cells assessed as anti-inflammatory activity by measuring inhibition of LPS-induced nitric oxide production at 100 uM after 24 hrs", "type": "cell-based", "in_short": "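RAW 264.7 murine macrophages grown to confluence over 24 h, then held 4 h in serum-free DMEM. Compounds or vehicle (0.1% DMSO) were added with or without LPS (200 ng/mL) for 24 h. Supernatant nitrite was measured by Griess reagent, 10 min at room temperature, A550, against a sodium nitrite standard curve. Results are % inhibition versus vehicle plus LPS; Emax is taken at 100 μM; mean ± SE.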"}, "[2]": {"target": "T2, Nitric oxide synthase, inducible (Mus musculus, UniProt P29477)", "T2 sequence (P29477 whole entry)": "T1 sequence (whole entry)", "conditions": "raw264.7"}}}
{"smiles": "COc1cc(C(=O)O[C@@H](c2cc(OC)c(OC)c(OC)c2)[C@H](C)C(C)=O)cc(OC)c1OC", "note": "[TSANGIN C]", "values": [{"measurement": "Emax", "setting": "[1]", "result": 85.5, "unit": "%"}, {"measurement": "IC50", "setting": "[2]", "result": 51.4, "unit": "µM"}]}
{"smiles": "CC(C)CNC(=O)[C@H]1[C@H]2C=C[C@@H]3[C@@H]1C[C@H]1[C@H](CCCc4ccc5c(c4)OCO5)[C@@H]2[C@@H]31", "note": "(relative stereo)", "values": [{"measurement": "Emax", "setting": "[1]", "result": 72.1, "unit": "%"}, {"measurement": "IC50", "setting": "[2]", "result": 16.4, "unit": "µM"}]}
{"smiles": "N=C(N)NN", "note": "[PIMAGEDINE]", "values": [{"measurement": "IC50", "setting": "[2]", "result": 26.5, "unit": "µM"}]}
{"smiles": "O=C(O)[C@H]1[C@H]2C=C[C@@H]3[C@@H]1C[C@H]1[C@H](CCCc4ccc5c(c4)OCO5)[C@@H]2[C@@H]31", "note": "(relative stereo)", "values": [{"measurement": "Emax", "setting": "[1]", "result": 77.9, "unit": "%"}, {"measurement": "IC50", "setting": "[2]", "result": 58.2, "unit": "µM"}]}
{"smiles": "O=C(O)/C=C/[C@H]1[C@@H]2C=C[C@@H]3[C@H]1C[C@H]1[C@H](CCCCCc4ccc5c(c4)OCO5)[C@H]2[C@@H]31", "note": "(relative stereo)", "values": [{"measurement": "Emax", "setting": "[1]", "result": 91.4, "unit": "%"}, {"measurement": "IC50", "setting": "[2]", "result": 39.6, "unit": "µM"}]}
{"smiles": "COc1cc([C@@H]2O[C@@H](c3cc(OC)c4c(c3)OCO4)[C@H](C)[C@H]2C)cc2c1OCO2", "note": "(relative stereo)", "values": [{"measurement": "Emax", "setting": "[1]", "result": 65.6, "unit": "%"}, {"measurement": "IC50", "setting": "[2]", "result": 52.5, "unit": "µM"}]}
{"smiles": "N=C(NCCC[C@H](N)C(=O)O)N[N+](=O)[O-]", "note": "[NITROARGININE]", "values": [{"measurement": "Emax", "setting": "[1]", "result": 43.7, "unit": "%"}, {"measurement": "IC50", "setting": "[2]", "result": 152, "unit": "µM"}]}
{"smiles": "CC(C)CNC(=O)[C@@H]1C=C[C@@H]2C[C@H]3[C@H](Cc4ccc5c(c4)OCO5)[C@H]4C=C[C@@H]1[C@@H]2[C@H]43", "note": "(relative stereo) [ENDIANDRAMIDE A]", "values": [{"measurement": "Emax", "setting": "[1]", "result": 97.3, "unit": "%"}, {"measurement": "IC50", "setting": "[2]", "result": 9.59, "unit": "µM"}]}
{"smiles": "COc1cc([C@@H]2O[C@@H](c3cc(OC)c4c(c3)OCO4)[C@H](C)[C@H]2C)cc(OC)c1OC", "note": "(relative stereo)", "values": [{"measurement": "Emax", "setting": "[1]", "result": 63.4, "unit": "%"}, {"measurement": "IC50", "setting": "[2]", "result": 49, "unit": "µM"}]}
{"smiles": "COc1cc([C@@H]2O[C@@H](c3cc(OC)c4c(c3)OCO4)[C@H](C)[C@H]2C)cc(O)c1OC", "note": "(relative stereo) [BEILSCHMINOL A]", "values": [{"measurement": "Emax", "setting": "[1]", "result": 86.6, "unit": "%"}, {"measurement": "IC50", "setting": "[2]", "result": 51.5, "unit": "µM"}]}
{"smiles": "O=C(O)[C@@H]1C=C[C@@H]2C[C@H]3[C@H](Cc4ccc5c(c4)OCO5)[C@H]4C=C[C@@H]1[C@@H]2[C@H]43", "note": "(relative stereo) [TSANGIBEILIN B]", "values": [{"measurement": "Emax", "setting": "[1]", "result": 96.1, "unit": "%"}, {"measurement": "IC50", "setting": "[2]", "result": 42.3, "unit": "µM"}]}
{"smiles": "O=C(O)[C@@H]1C=C[C@@H]2C[C@H]3[C@H](CCCc4ccc5c(c4)OCO5)[C@H]4C=C[C@@H]1[C@@H]2[C@H]43", "note": "(relative stereo) [TSANGIBEILIN A]", "values": [{"measurement": "Emax", "setting": "[1]", "result": 96.9, "unit": "%"}, {"measurement": "IC50", "setting": "[2]", "result": 49.6, "unit": "µM"}]}
